TRPC4 PAM = positive allosteric modulators of TRPC4, primary screen, cell-based, mouse TRPC4beta, HEK293 mu-opioid, Fluo-4 calcium; Short transient receptor potential channel 4 (Mus musculus), Q9QUQ5; DAMGO EC20, Fluo-4 Ca2+ flux; stronger effect = higher value; B-score at 10 µM; 310,000 tested, 0.42% active;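 active = B-score of calcium response area above 5 SD of library B-scores, with initial fluorescence ratio within 5 SD of library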
TRPC6 act = mouse TRPC6 channel activators, primary screen, cell-based, HEK293, membrane potential dye; HEK293-TRPC6 membrane potential dye fluorescence; stronger effect = higher value; 310,000 tested, 0.13% active; B-score at 10 µM; Short transient receptor potential channel 6 (Mus musculus), Q61143;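 active = B-score of the integrated fluorescence ratio above library mean plus 3 SD, and starting fluorescence ratio within library mean plus 5 SD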;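 also: higher score means more depolarization so channel activation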
TRPC6 inhibitor = mouse TRPC6 channel inhibitors, primary screen, cell-based, HEK293, membrane potential dye | B-score at 10 µM | ACh-evoked depolarization; stronger effect = lower value | 310,000 tested, 1.1% active | Short transient receptor potential channel 6 (Mus musculus), Q61143;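 active = B-score under library mean minus 3 SD, initial fluorescence not abnormally high, positive integrated signal ratio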;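 also: B-score derived from integrated fluorescence ratio over the kinetic read; more negative B-score means stronger inhibition of depolarization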
TRPC4 act = activators of mouse TRPC4 channel, primary screen, Fluo4 calcium, HEK293 TRPC4beta/mu-opioid cells. AID 2237, 2010. B-score at 10 µM. 310,000 tested, 0.49% active. Fluo4 calcium fluorescence; stronger effect = higher value;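 active = B-score above 5 SD of library B-scores, and initial fluorescence ratio not above library mean plus 5 SD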;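 also: positive B-score marks a calcium rise read as TRPC4 activation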
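system = HEK293 cells stably co-expressing mouse TRPC4beta and mu-opioid receptor | schedule = Fluo4 dye loading 45 min at room temperature, 110 s recording | measure = B-scored integrated calcium fluorescence ratio | signal = Fluo4 calcium-sensitive dye fluorescence, kinetic, 1 Hz baseline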
TRPC4 block = inhibitors of mouse TRPC4 channel, primary screen, Fluo4 calcium, HEK293 TRPC4beta/mu-opioid cells; Short transient receptor potential channel 4 (Mus musculus), Q9QUQ5; DAMGO-evoked Fluo4 calcium flux; stronger effect = lower value; B-score at 10 µM; 300,000 tested, 0.39% active; AID 2247, 2010;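 active = B-score over 3 SD under the library average, no early fluorescence shift, positive overall ratio signal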
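Test system – stable TRPC4beta/mu-opioid receptor HEK293 cells · Probe or stimulus – DAMGO, a submaximal dose followed by a maximal one · Dosing – one concentration per compound · Signal – Fluo4 calcium fluorescence by kinetic imaging, 5 s 1 Hz baseline · Evaluation – per-well B score of integrated baseline-normalized Fluo4 ratio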
Large screens that a line does not name were inactive. Hits are enriched below; roughly 2.3% of the tested compounds scored in any of these assays.

CN(CC1CCCN(CCc2cccc(C(F)(F)F)c2)C1)C(=O)c1cc2ccccc2o1 (stereo not drawn)	TRPC4 block -8
Cc1cc(C)n2[nH]c(=O)c(N=Nc3cccc(C(F)(F)F)c3)c2n1	none
COc1ccccc1C(=O)C1CCCN(Cc2ccc3c(c2)OCCO3)C1 (stereo not drawn)	none
Cc1ccc(-n2nc(C(=O)NCc3ccco3)c3c4ccccc4n(C)c3c2=O)cc1	none
Cc1ccc(N(C)C(=O)C2CCCN2S(=O)(=O)c2ccc3c(c2)n(C)c(=O)c(=O)n3C)cc1 (stereo not drawn)	none
FC(F)Oc1ccc(NC(=S)N2CCc3ccccc32)cc1	none
CCOC(=O)C1(CCOc2ccccc2)CCN(Cc2ccc(NC(C)=O)cc2)CC1	TRPC4 act 83
O=C(CSCc1nc2c(nnn2Cc2ccc(F)cc2)c(=O)[nH]1)Nc1cccc(C(F)(F)F)c1	none
COc1cc(CNC2CCCC2)cc(Cl)c1OCc1ccc(F)cc1	TRPC4 block -7
CC(C)(C)c1ccc(C(=O)NC(=S)NNC(=O)COc2ccccc2)cc1	TRPC4 act 72, TRPC4 block -6
COc1ccc(CNC(=O)c2cc3c(=O)n4cccc(C)c4nc3n(CC3CCCO3)c2=N)cc1 (stereo not drawn)	none
Cc1nn(C(=O)c2nn(C)cc2[N+](=O)[O-])c(C)c1Br	none
Cc1cc(C(F)(F)F)nc(SCC(=O)Nc2c(C)n(C)n(-c3ccccc3)c2=O)n1	none
Cc1ccc(-c2nc(CS(=O)CC(=O)NCCCN3CC(C)CC(C)C3)c(C)o2)cc1 (stereo not drawn)	TRPC4 act 62
CC(=O)Nc1ccc(CN2CCC(CO)(CCOc3ccccc3)CC2)cc1	none
Cc1cc(C(=O)COc2cccnc2[N+](=O)[O-])c(C)n1Cc1cccs1	none
COc1ccc(NS(=O)(=O)c2cccc(C(=O)Nc3cccc(C(=O)O)c3)c2)cc1	none
O=C(NCc1ccccc1)C1=C[C@H](c2ccccc2)C[C@H](OCc2ccc(CO)cc2)O1	TRPC4 act 176
O=[N+]([O-])c1ccc(NC(=S)N2CCc3ccccc3C2)cc1	TRPC4 block -6
CCN(CC)CCCNC(=O)c1ccc2c(SCC(=O)O)c3c(nc2c1)CCC3	none
COc1cccc(C2Nc3cc(Cl)c(S(N)(=O)=O)cc3S(=O)(=O)N2)c1 (stereo not drawn)	none
Cc1[nH]n(-c2ccc([N+](=O)[O-])cc2)c(=O)c1/C=N/N1CCOCC1	none
c1cc2c(cc1C1CCCCC1)c1c3n2CCN=C3CCC1	none
CCN(CC)CCCN1CC(O)=C(c2nc3ccccc3s2)C1=N	TRPC4 PAM 12
C/C(=N\Nc1ccc(C(=O)O)cc1)c1ccc2c(c1)Nc1ccccc1S2	TRPC4 block -6
CCCCN(CC)CCNC(=O)CCC(=O)Nc1ccc2nc(N3CCN(C)CC3)cc(C)c2c1	TRPC4 act 118
CN(C)C(=S)NC(=O)C12CC3(C)CC(C)(CC(C)(C3)C1)C2	none
CCCCCOC(=O)C1=C(C)NC(=O)NC1c1ccc(OC)cc1 (stereo not drawn)	none
N#CC1=C(N)Oc2cc(Nc3ccccc3)ccc2C1c1ccncc1 (stereo not drawn)	none
COc1ccccc1CNC(=O)C1CCC(CNS(=O)(=O)c2cccc3cccnc23)CC1 (stereo not drawn)	none
COc1ccc(CCNC(=O)c2cc3c(=O)n4ccccc4nc3n(C3CCCCC3)c2=N)cc1OC	none
O=C(Nc1ccc(F)cc1Cl)c1ccc2c(=O)n3c(nc2c1)CCC3	none
CC1CCCCC1NC(=O)CCNS(=O)(=O)c1ccc(Cl)cc1 (stereo not drawn)	none
COc1cc2c(ccc3cc(OC)c(OC)c(O)c32)cc1O	none
OC1(c2cccs2)CN(c2ccc(Cl)cc2)C2=[N+]1CCCC2 (stereo not drawn)	TRPC4 block -6
Cc1ccc(/C=C2\SC(N3CCCCC3)=NC2=O)cc1	TRPC4 PAM 12
CN1CCN(c2ccc(Cl)cc2NC(=O)/C=C/c2cccc(F)c2)CC1	TRPC4 PAM 31
Cc1oc(-c2cccc(Cl)c2)nc1CN1CCC(C(=O)NCc2ccco2)CC1	none
Cc1cc(C(=O)Cn2nnc3ccccc3c2=O)c(C)n1-c1ccccc1F	TRPC4 PAM 14
CC1=C(C)C(=O)N(C(C)CCc2ccccc2)C1=O (stereo not drawn)	none
CCOC(=O)c1c(NC(=O)C2CCCO2)sc2c1CCC2 (stereo not drawn)	TRPC4 PAM 15
O=C(Nc1cnn(C23CC4CC(CC(C4)C2)C3)c1)c1cnn2cccnc12	TRPC4 PAM 73
Cc1ccc(C)c(CN2CCC(CNC(=O)Nc3ccc(Cl)cc3)CC2)c1	TRPC4 PAM 14
CCOC(=O)C1(CCCc2ccccc2)CCN(Cc2cnn(C)c2)CC1	TRPC4 act 120
CCOC(=O)C1(Cc2ccccc2)CCN(Cc2cnn(C(C)C)c2)CC1	TRPC4 act 55
CC[C@H](C)[C@H](NC(=O)OCc1ccccc1)C(=O)Nc1ccc(NC(C)=O)cc1	none
CCCCN(C)CCNC(=O)CCn1nc(-c2ccc(Cl)cc2)ccc1=O	TRPC4 PAM 11, TRPC4 act 64
CC(=O)c1cccc(N(CC(=O)Nc2ccccc2C(=O)N2CCCC2)S(C)(=O)=O)c1	none
Cc1cc(OCC(=O)N(C(C)C)C(C)C)cc(C)c1Br	TRPC4 PAM 38
COc1ccc(F)cc1C(=O)C1CCCN(Cc2ccc3c(c2)OCCO3)C1 (stereo not drawn)	TRPC4 block -7
Cc1ccccc1-c1nc(CN2CCC(C(=O)NCc3cccs3)CC2)c(C)o1	TRPC4 block -6
Cc1cc(C)c2nc(N(CCCN(C)C)C(=O)C3=COCCO3)sc2c1	none
COC(=O)c1cccc2c1-c1ccccc1/C2=N/O	TRPC4 block -7
CCOC(=O)C1(Cc2cccc(F)c2)CCN(Cc2cnn(CC)c2)CC1	TRPC4 act 125
COc1ccc(C2(c3ccc(O)cc3O)CC(c3ccccc3Cl)NC(=S)N2)cc1 (stereo not drawn)	TRPC4 PAM 11
CC1CC(C)CN(CCCNS(=O)(=O)c2cc(Br)cc3c2N(C(=O)C2CC2)CC3)C1 (stereo not drawn)	TRPC4 act 115
NC(=O)c1sc(=S)n2c1[nH]c(=O)c1sccc12	TRPC4 PAM 10
COC(=O)c1ccc(N=C2SCC(=O)N2C)cc1	none
